According to article PMC4506215 (Nature, 2015):
Substitutions are numbered along the chain they refer to.

Assays:
[1] = system: metastatic CRPC; conditions: cited from earlier work
[2] = target: T1, mutant AR (expressed in LNCaP) (Homo sapiens, UniProt P10275, T878A); experiment: cell-based; assay type: binding
T1 sequence (P10275 1-920 T878A): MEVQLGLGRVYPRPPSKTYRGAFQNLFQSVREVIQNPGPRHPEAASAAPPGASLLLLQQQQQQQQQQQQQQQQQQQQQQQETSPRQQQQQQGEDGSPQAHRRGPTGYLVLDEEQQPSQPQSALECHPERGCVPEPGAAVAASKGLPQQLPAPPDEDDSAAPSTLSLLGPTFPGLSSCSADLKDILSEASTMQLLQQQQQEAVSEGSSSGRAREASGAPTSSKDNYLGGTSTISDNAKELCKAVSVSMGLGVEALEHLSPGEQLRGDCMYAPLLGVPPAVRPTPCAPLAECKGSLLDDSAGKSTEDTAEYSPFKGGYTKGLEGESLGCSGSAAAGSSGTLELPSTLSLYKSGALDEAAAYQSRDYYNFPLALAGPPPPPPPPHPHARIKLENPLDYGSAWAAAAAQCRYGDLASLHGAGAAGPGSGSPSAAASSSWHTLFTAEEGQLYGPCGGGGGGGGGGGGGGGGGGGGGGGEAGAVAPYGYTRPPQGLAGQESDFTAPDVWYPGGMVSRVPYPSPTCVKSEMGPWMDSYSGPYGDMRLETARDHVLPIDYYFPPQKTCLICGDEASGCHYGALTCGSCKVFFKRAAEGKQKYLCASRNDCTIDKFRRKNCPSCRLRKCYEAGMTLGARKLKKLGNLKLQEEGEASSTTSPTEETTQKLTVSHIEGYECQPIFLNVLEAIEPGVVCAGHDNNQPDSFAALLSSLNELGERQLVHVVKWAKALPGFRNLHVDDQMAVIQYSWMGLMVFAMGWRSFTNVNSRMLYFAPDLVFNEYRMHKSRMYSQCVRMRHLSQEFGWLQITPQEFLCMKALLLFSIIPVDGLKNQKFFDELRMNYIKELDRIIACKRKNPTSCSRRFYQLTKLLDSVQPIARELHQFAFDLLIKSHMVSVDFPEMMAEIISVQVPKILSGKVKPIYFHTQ

[3] = target: T2, wild-type AR (expressed in LAPC4) (Homo sapiens, UniProt P10275); experiment: cell-based; assay type: binding
T2 sequence (P10275 1-920): T1 sequence (P10275 1-920 T878A) with A878T

[4] = target: T3, SRD5A (Homo sapiens, UniProt P18405); experiment: Conversion of [3H]-AD to 5α-reduced androgens in LAPC4 cells; assay type: cell-based; conditions: up to 100 μM
T3 sequence (P18405 1-259): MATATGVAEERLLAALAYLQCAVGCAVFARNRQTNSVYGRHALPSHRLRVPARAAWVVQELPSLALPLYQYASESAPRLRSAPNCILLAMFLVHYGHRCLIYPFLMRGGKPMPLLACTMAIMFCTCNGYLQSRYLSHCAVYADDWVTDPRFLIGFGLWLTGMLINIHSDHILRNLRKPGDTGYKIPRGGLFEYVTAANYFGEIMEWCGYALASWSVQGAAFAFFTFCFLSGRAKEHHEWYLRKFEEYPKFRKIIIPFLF
Method in brief: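 LAPC4 cells (IMDM, 10% FBS) seeded at 0.2 million/well for ~24 h, then given [3H]-AD mixed with unlabeled AD (final 100 nM, ~1,000,000 cpm/well) plus test compound at 37°C. Medium treated with β-glucuronidase (65°C, 2 h), extracted with ethyl acetate:isooctane (1:1), dried. Steroids separated by C18 reverse-phase HPLC, methanol/water gradient. Biological n=3; repeated three times.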

[5] = patients, wide interpatient variability; cited from earlier work
[6] = system: LNCaP cells; experiment: Cell proliferation assay, DHT-induced growth; assay type: cell-based; conditions: DHT 0.5 nM, 2, 4 and 6 days
Method in brief: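 LNCaP cells (0.1 million/mL) in phenol red-free RPMI-1640 with 10% charcoal-stripped FBS plus androgen and/or test compound. Medium changed every other day. Cells lysed after 2, 4 or 6 days; growth measured as DNA content by Hoechst fluorescence. Two-tailed Student's t-test.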

| SMILES | survival in metastatic CRPC [1] | IC50 [2] | IC50 [3] | effect on conversion from AD to 5α-reduced androgens [4] | Cmax [5] | effect on DHT-stimulated cell growth [6] |
| --- | --- | --- | --- | --- | --- | --- |
| CNC(=O)c1ccc2cc([C@@]3(O)CCn4cncc43)ccc2c1 [TAK-700] | failed to prolong survival |  |  |  |  |  |
| C[C@]12CC[C@H](O)CC1=CC[C@@H]1[C@@H]2CC[C@]2(C)C(c3cccnc3)=CC[C@@H]12 [Abi, abiraterone] |  | 0.418 µM | > 0.5 µM | no detectable effect | ~1 µM |  |
| CNC(=O)c1ccc(N2C(=S)N(c3ccc(C#N)c(C(F)(F)F)c3)C(=O)C2(C)C)cc1F [enzalutamide] |  |  |  | no detectable effect |  | more potent than Abi |
